According to ChEMBL document CHEMBL1147959, “N- and S-alpha-l-arabinopyranosyl[1,2,4]triazolo[3,4-b][1,3,4]thiadiazoles. First synthesis and biological evaluation” (2007):
≈ marks a conversion by molar mass, not a printed value.

Assays:
Assay type in all cases: functional
Staphylococcus aureus [1] = assay: Antibacterial activity against Staphylococcus aureus ATCC 25923 at 2.5 mg/mL by diffusion agar method; settings: read-out: IZ
Summary of the method: (§1)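 Agar diffusion. Compounds and standard drugs were dissolved in DMSO at 5 mg/mL and diluted to 5, 2.5 and 1 mg/mL. Hundred microlitres of each concentration was applied. Inhibition was scored against the control: 0.1–0.5 cm beyond control = +, 0.6–1.0 cm = ++, 1.0–1.5 cm = +++, 0 = not detected.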

[2] = system: Syncephalastrum racemosum; assay: Antifungal activity against Syncephalastrum racemosum ATCC 18192 at 2.5 mg/mL by diffusion agar method; settings: read-out: IZ; summary of the method: as §1
Aspergillus fumigatus [3] = assay: Antifungal activity against Aspergillus fumigatus ATCC 96918 by broth dilution method
Summary of the method: (§2)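 MIC by twofold serial broth dilution. Compounds were dissolved in DMSO at 1.6 mg/mL as stock. Dilutions in Mueller–Hinton broth and Sabouraud dextrose broth ran from 800 down to 0.78. Inoculated broth containing DMSO alone at the same dilutions served as control. Gentamycin and griseofulvin were the reference drugs.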

Staphylococcus aureus [4] = assay: Antibacterial activity against Staphylococcus aureus ATCC 25923 at 5 mg/mL by diffusion agar method; settings: read-out: IZ; summary of the method: as §1
[5] = system: Syncephalastrum racemosum; assay: Antifungal activity against Syncephalastrum racemosum ATCC 18192 by broth dilution method; summary of the method: as §2
Bacillus subtilis [6] = assay: Antibacterial activity against Bacillus subtilis ATCC 6633 at 1 mg/mL by diffusion agar method; settings: read-out: IZ; summary of the method: as §1
Bacillus subtilis [7] = assay: Antibacterial activity against Bacillus subtilis ATCC 6633 by broth dilution method
Summary of the method: (§3)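 MIC by twofold serial broth dilution. Compounds were dissolved in DMSO as a 1.6 mg/mL stock and diluted in Mueller-Hinton broth or Sabouraud dextrose broth to 800, 400, 200, 100, 50, 25, 12.5, 6.25, 3.12, 1.56 and 0.78. A control of inoculated broth with DMSO alone at the same dilutions was included. Gentamycin and griseofulvin served as reference drugs.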

[8] = system: Syncephalastrum racemosum; assay: Antifungal activity against Syncephalastrum racemosum ATCC 18192 at 5 mg/mL by diffusion agar method; settings: read-out: IZ; summary of the method: as §1
Staphylococcus aureus [9] = assay: Antibacterial activity against Staphylococcus aureus ATCC 25923 by broth dilution method; summary of the method: as §2
Aspergillus fumigatus [10] = assay: Antifungal activity against Aspergillus fumigatus ATCC 96918 at 2.5 mg/mL by diffusion agar method; settings: read-out: IZ; summary of the method: as §1
Pseudomonas aeruginosa [11] = assay: Antibacterial activity against Pseudomonas aeruginosa ATCC 10145 by broth dilution method; summary of the method: as §3
Aspergillus fumigatus [12] = assay: Antifungal activity against Aspergillus fumigatus ATCC 96918 at 5 mg/mL by diffusion agar method; settings: read-out: IZ; summary of the method: as §1
Staphylococcus aureus [13] = assay: Antibacterial activity against Staphylococcus aureus ATCC 25923 at 1 mg/mL by diffusion agar method; settings: read-out: IZ; summary of the method: as §1
Pseudomonas aeruginosa [14] = assay: Antibacterial activity against Pseudomonas aeruginosa ATCC 10145 at 2.5 mg/mL by diffusion agar method; settings: read-out: IZ; summary of the method: as §1
Bacillus subtilis [15] = assay: Antibacterial activity against Bacillus subtilis ATCC 6633 at 5 mg/mL by diffusion agar method; settings: read-out: IZ; summary of the method: as §1
Penicillium italicum [16] = assay: Antifungal activity against Penicillium italicum ATCC 48114 by broth dilution method; summary of the method: as §2
Escherichia coli [17] = assay: Antibacterial activity against Escherichia coli ATCC 23556 at 5 mg/mL by diffusion agar method; settings: read-out: IZ; summary of the method: as §1
Aspergillus fumigatus [18] = assay: Antifungal activity against Aspergillus fumigatus ATCC 96918 at 1 mg/mL by diffusion agar method; settings: read-out: IZ; summary of the method: as §1
Escherichia coli [19] = assay: Antibacterial activity against Escherichia coli ATCC 23556 by broth dilution method; summary of the method: as §2
Penicillium italicum [20] = assay: Antifungal activity against Penicillium italicum ATCC 48114 at 5 mg/mL by diffusion agar method; settings: read-out: IZ; summary of the method: as §1
Bacillus subtilis [21] = assay: Antibacterial activity against Bacillus subtilis ATCC 6633 at 2.5 mg/mL by diffusion agar method; settings: read-out: IZ; summary of the method: as §1
Penicillium italicum [22] = assay: Antifungal activity against Penicillium italicum ATCC 48114 at 2.5 mg/mL by diffusion agar method; settings: read-out: IZ; summary of the method: as §1
Escherichia coli [23] = assay: Antibacterial activity against Escherichia coli ATCC 23556 at 2.5 mg/mL by diffusion agar method; settings: read-out: IZ; summary of the method: as §1
Pseudomonas aeruginosa [24] = assay: Antibacterial activity against Pseudomonas aeruginosa ATCC 10145 at 1 mg/mL by diffusion agar method; settings: read-out: IZ; summary of the method: as §1
Pseudomonas aeruginosa [25] = assay: Antibacterial activity against Pseudomonas aeruginosa ATCC 10145 at 5 mg/mL by diffusion agar method; settings: read-out: IZ; summary of the method: as §1
Escherichia coli [26] = assay: Antibacterial activity against Escherichia coli ATCC 23556 at 1 mg/mL by diffusion agar method; settings: read-out: IZ; summary of the method: as §1
Candida albicans [27] = assay: Antimicrobial activity against Candida albicans ATCC 14053 at 2.5 mg/mL by diffusion agar method; settings: read-out: IZ; summary of the method: as §1
Candida albicans [28] = assay: Antimicrobial activity against Candida albicans ATCC 14053 at 1 mg/mL by diffusion agar method; settings: read-out: IZ; summary of the method: as §1
Candida albicans [29] = assay: Antimicrobial activity against Candida albicans ATCC 14053 at 5 mg/mL by diffusion agar method; settings: read-out: IZ; summary of the method: as §1
Penicillium italicum [30] = assay: Antifungal activity against Penicillium italicum ATCC 48114 at 1 mg/mL by diffusion agar method; settings: read-out: IZ; summary of the method: as §1
[31] = system: Syncephalastrum racemosum; assay: Antifungal activity against Syncephalastrum racemosum ATCC 18192 at 1 mg/mL by diffusion agar method; settings: read-out: IZ; summary of the method: as §1
Candida albicans [32] = assay: Antimicrobial activity against Candida albicans ATCC 14053 by broth dilution method; summary of the method: as §2

CC(=O)O[C@@H]1[C@@H](OC(C)=O)[C@H](Sc2nnc3sc(-c4ccc(Cl)cc4)nn23)OC[C@@H]1OC(C)=O
zone of inhibition at 2500 µg/mL (Staphylococcus aureus [1]): 1 mm | zone of inhibition at 2500 µg/mL [2]: 1 mm | MIC (Aspergillus fumigatus [3]): 25 µg/mL (≈ 47.4 µM) | zone of inhibition at 5000 µg/mL (Staphylococcus aureus [4]): 1 mm | MIC [5]: 1600 µg/mL (≈ 3040 µM) | zone of inhibition at 1000 µg/mL (Bacillus subtilis [6]): 1 mm | MIC (Bacillus subtilis [7]): 25 µg/mL (≈ 47.4 µM) | zone of inhibition at 5000 µg/mL [8]: 1 mm | MIC (Staphylococcus aureus [9]): 25 µg/mL (≈ 47.4 µM) | zone of inhibition at 2500 µg/mL (Aspergillus fumigatus [10]): 1 mm | MIC (Pseudomonas aeruginosa [11]): 12.5 µg/mL (≈ 23.7 µM) | zone of inhibition at 5000 µg/mL (Aspergillus fumigatus [12]): 1 mm | zone of inhibition at 1000 µg/mL (Staphylococcus aureus [13]): 1 mm | zone of inhibition at 2500 µg/mL (Pseudomonas aeruginosa [14]): 1 mm | zone of inhibition at 5000 µg/mL (Bacillus subtilis [15]): 1 mm | MIC (Penicillium italicum [16]): 1600 µg/mL (≈ 3040 µM) | zone of inhibition at 5000 µg/mL (Escherichia coli [17]): 1 mm | zone of inhibition at 1000 µg/mL (Aspergillus fumigatus [18]): 1 mm | MIC (Escherichia coli [19]): 1600 µg/mL (≈ 3040 µM) | zone of inhibition at 5000 µg/mL (Penicillium italicum [20]): 1 mm | zone of inhibition at 2500 µg/mL (Bacillus subtilis [21]): 1 mm | zone of inhibition at 2500 µg/mL (Penicillium italicum [22]): 1 mm | zone of inhibition at 2500 µg/mL (Escherichia coli [23]): 1 mm | zone of inhibition at 1000 µg/mL (Pseudomonas aeruginosa [24]): 1 mm | zone of inhibition at 5000 µg/mL (Pseudomonas aeruginosa [25]): 1 mm

O=C(N[C@H](CO)[C@H](O)c1ccc([N+](=O)[O-])cc1)C(Cl)Cl [CHLORAMPHENICOL]
zone of inhibition at 2500 µg/mL (Staphylococcus aureus [1]): 6 mm | zone of inhibition at 1000 µg/mL (Escherichia coli [26]): 6 mm | zone of inhibition at 5000 µg/mL (Staphylococcus aureus [4]): 6 mm | zone of inhibition at 1000 µg/mL (Bacillus subtilis [6]): 6 mm | zone of inhibition at 1000 µg/mL (Staphylococcus aureus [13]): 6 mm | zone of inhibition at 2500 µg/mL (Pseudomonas aeruginosa [14]): 10 mm | zone of inhibition at 5000 µg/mL (Bacillus subtilis [15]): 10 mm | zone of inhibition at 5000 µg/mL (Escherichia coli [17]): 6 mm | zone of inhibition at 2500 µg/mL (Candida albicans [27]): 6 mm | zone of inhibition at 1000 µg/mL (Candida albicans [28]): 6 mm | zone of inhibition at 2500 µg/mL (Bacillus subtilis [21]): 10 mm | zone of inhibition at 2500 µg/mL (Escherichia coli [23]): 6 mm | zone of inhibition at 5000 µg/mL (Candida albicans [29]): 6 mm | zone of inhibition at 1000 µg/mL (Pseudomonas aeruginosa [24]): 6 mm | zone of inhibition at 5000 µg/mL (Pseudomonas aeruginosa [25]): 10 mm

CN(C/C=C/C#CC(C)(C)C)Cc1cccc2ccccc12 [TERBINAFINE]
zone of inhibition at 2500 µg/mL [2]: 10 mm | zone of inhibition at 1000 µg/mL (Penicillium italicum [30]): 6 mm | zone of inhibition at 1000 µg/mL [31]: 10 mm | zone of inhibition at 5000 µg/mL [8]: 10 mm | zone of inhibition at 2500 µg/mL (Aspergillus fumigatus [10]): 10 mm | zone of inhibition at 5000 µg/mL (Aspergillus fumigatus [12]): 10 mm | zone of inhibition at 1000 µg/mL (Aspergillus fumigatus [18]): 6 mm | zone of inhibition at 5000 µg/mL (Penicillium italicum [20]): 10 mm | zone of inhibition at 2500 µg/mL (Penicillium italicum [22]): 10 mm

GENTAMICIN
MIC (Bacillus subtilis [7]): 1.56 µg/mL | MIC (Staphylococcus aureus [9]): 3.12 µg/mL | MIC (Pseudomonas aeruginosa [11]): 12.5 µg/mL | MIC (Escherichia coli [19]): 12.5 µg/mL

CC(=O)O[C@@H]1[C@@H](OC(C)=O)[C@H](n2nc3sc(-c4ccc(Cl)cc4)nn3c2=S)OC[C@@H]1OC(C)=O
zone of inhibition at 5000 µg/mL (Staphylococcus aureus [4]): 1 mm | MIC (Staphylococcus aureus [9]): > 1600 µg/mL | MIC (Penicillium italicum [16]): > 1600 µg/mL | zone of inhibition at 5000 µg/mL (Escherichia coli [17]): 1 mm | MIC (Escherichia coli [19]): > 1600 µg/mL | zone of inhibition at 5000 µg/mL (Penicillium italicum [20]): 1 mm

COC1=CC(=O)C[C@@H](C)[C@]12Oc1c(Cl)c(OC)cc(OC)c1C2=O [GRISEOFULVIN]
MIC (Aspergillus fumigatus [3]): 50 µg/mL (≈ 142 µM) | MIC [5]: 50 µg/mL (≈ 142 µM) | MIC (Penicillium italicum [16]): 50 µg/mL (≈ 142 µM) | MIC (Candida albicans [32]): 50 µg/mL (≈ 142 µM)
